# Assays:
# Settings in all cases: stereoisomer not certain
# UniProt Q8VGC6 = target: T1, UniProt Q8VGC6
# T1 sequence (whole entry): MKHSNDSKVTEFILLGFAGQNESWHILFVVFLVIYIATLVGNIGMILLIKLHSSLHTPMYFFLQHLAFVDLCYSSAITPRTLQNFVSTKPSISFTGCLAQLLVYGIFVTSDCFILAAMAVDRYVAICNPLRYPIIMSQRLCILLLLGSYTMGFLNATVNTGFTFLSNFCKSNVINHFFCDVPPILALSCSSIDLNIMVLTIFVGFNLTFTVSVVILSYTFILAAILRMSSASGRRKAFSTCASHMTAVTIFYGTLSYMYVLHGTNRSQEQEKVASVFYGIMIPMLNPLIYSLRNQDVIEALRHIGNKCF
# Summary of the method: (§1)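 Each entry records the cell line, G-protein, co-transfected protein and tags used. Methods varied with the source, often transient luciferase assays in mammalian cell lines. A receptor–molecule pair is called responsive (active) if the original authors judged its signal statistically different from baseline and non-responsive (inactive) otherwise.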
# UniProt Q8VGD7 = target: T2, UniProt Q8VGD7
# T2 sequence (whole entry): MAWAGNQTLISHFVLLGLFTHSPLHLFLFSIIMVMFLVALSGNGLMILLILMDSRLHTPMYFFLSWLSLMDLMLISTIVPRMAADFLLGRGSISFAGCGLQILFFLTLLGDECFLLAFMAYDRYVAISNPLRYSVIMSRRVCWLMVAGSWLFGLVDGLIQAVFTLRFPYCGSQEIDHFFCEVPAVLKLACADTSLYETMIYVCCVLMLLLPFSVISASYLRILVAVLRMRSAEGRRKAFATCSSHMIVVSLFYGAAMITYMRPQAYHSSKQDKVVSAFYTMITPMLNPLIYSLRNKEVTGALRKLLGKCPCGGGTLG
# Summary of the method: as §1
# UniProt Q8VGH1 = target: T3, UniProt Q8VGH1
# T3 sequence (whole entry): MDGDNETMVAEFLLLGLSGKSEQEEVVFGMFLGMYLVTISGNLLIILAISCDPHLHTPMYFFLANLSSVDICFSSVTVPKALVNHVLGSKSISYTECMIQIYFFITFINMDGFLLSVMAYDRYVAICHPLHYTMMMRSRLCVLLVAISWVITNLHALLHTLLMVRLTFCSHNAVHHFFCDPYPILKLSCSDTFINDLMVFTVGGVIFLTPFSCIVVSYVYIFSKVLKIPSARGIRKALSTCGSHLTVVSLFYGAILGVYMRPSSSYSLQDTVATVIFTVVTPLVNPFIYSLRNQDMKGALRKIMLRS
# Summary of the method: as §1
# UniProt Q8VGJ1 = target: T4, UniProt Q8VGJ1
# T4 sequence (whole entry): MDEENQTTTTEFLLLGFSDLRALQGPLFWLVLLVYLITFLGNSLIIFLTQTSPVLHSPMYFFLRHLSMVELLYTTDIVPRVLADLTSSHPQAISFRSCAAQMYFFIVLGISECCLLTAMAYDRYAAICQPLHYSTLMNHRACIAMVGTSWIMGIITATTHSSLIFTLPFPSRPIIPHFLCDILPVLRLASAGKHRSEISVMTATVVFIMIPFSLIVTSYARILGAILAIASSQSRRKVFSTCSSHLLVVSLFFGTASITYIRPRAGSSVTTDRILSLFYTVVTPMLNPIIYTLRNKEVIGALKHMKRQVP
# Summary of the method: as §1
# UniProt Q8VGJ3 = target: T5, UniProt Q8VGJ3
# T5 sequence (whole entry): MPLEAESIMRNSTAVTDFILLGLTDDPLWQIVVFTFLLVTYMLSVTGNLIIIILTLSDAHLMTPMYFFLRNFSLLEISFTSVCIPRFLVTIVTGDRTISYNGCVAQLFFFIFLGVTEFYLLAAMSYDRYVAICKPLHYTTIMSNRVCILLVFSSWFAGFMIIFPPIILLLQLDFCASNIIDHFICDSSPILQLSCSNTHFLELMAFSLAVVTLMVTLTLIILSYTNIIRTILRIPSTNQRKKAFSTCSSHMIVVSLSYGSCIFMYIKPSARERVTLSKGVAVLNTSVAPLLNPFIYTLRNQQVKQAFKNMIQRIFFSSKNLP
# Summary of the method: as §1
# UniProt Q8VGJ5 = target: T6, UniProt Q8VGJ5
# T6 sequence (whole entry): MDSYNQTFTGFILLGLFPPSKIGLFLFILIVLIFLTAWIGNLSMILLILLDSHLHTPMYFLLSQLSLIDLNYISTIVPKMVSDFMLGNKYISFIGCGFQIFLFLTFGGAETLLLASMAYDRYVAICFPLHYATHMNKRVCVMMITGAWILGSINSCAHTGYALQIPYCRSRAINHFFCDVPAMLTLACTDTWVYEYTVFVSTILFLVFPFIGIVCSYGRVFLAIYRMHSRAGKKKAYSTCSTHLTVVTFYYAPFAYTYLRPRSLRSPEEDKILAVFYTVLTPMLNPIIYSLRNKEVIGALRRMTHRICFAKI
# Summary of the method: as §1
# UniProt Q8VGL0 = target: T7, UniProt Q8VGL0
# T7 sequence (whole entry): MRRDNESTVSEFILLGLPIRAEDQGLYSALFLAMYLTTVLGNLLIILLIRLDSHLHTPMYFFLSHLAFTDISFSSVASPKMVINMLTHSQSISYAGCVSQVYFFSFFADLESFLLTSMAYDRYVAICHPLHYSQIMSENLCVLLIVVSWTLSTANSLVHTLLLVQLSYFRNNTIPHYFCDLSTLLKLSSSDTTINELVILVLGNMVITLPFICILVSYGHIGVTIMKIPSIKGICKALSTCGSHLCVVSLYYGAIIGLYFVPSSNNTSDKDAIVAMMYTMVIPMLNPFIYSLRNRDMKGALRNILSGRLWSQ
# Summary of the method: as §1
# UniProt Q8VGL7 = target: T8, UniProt Q8VGL7
# T8 sequence (whole entry): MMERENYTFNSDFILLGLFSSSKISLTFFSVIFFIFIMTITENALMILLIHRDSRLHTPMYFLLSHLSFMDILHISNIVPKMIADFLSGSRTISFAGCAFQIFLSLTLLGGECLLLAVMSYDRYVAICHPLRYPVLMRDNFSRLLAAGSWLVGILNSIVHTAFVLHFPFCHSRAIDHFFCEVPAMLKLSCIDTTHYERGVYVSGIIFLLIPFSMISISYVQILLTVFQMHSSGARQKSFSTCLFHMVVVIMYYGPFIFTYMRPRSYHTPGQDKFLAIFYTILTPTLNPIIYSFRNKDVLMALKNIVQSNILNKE
# Summary of the method: as §1
# UniProt Q8VGE3 = target: UniProt Q8VGE3
# UniProt Q8VGE3, sequence (Q8VGE3 as listed by the source): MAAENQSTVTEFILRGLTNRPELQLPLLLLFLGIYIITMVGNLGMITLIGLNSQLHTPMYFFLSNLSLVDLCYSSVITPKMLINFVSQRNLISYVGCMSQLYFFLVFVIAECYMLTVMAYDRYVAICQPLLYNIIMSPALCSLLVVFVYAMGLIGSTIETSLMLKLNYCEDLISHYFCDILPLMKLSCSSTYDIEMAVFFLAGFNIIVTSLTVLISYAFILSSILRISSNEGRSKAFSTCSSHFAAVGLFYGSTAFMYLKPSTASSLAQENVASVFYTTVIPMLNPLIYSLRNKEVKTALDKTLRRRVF
# Summary of the method: as §1
# UniProt Q8VGK6 = target: UniProt Q8VGK6
# UniProt Q8VGK6, sequence (Q8VGK6 as listed by the source): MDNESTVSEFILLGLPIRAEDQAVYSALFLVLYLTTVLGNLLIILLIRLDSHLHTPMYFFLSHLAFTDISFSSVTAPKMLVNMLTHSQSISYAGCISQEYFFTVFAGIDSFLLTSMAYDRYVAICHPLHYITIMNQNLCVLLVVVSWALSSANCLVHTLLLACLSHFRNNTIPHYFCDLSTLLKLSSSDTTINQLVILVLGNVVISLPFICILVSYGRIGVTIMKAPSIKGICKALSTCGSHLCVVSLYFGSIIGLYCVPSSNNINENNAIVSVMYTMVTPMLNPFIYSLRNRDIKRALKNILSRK
# Summary of the method: as §1
compound,measurement,setting,value
CC1=CCC2CC1C2(C)C (stereo not drawn),odorant receptor agonist call,UniProt Q8VGC6,inactive
C=CCCCCCC,odorant receptor agonist call,UniProt Q8VGC6,inactive
CC(C)=CC1CC(C)CCO1 (stereo not drawn),odorant receptor agonist call,UniProt Q8VGC6,inactive
CCCCCC(C)(C)O,odorant receptor agonist call,UniProt Q8VGC6,inactive
CCCCCCCO,odorant receptor agonist call,UniProt Q8VGC6,active
same,odorant receptor agonist call,UniProt Q8VGD7,inactive
same,odorant receptor agonist call,UniProt Q8VGH1,inactive
same,odorant receptor agonist call,UniProt Q8VGJ1,inactive
same,odorant receptor agonist call,UniProt Q8VGJ3,inactive
same,odorant receptor agonist call,UniProt Q8VGJ5,active
same,odorant receptor agonist call,UniProt Q8VGL0,inactive
same,odorant receptor agonist call,UniProt Q8VGL7,inactive
CCCCCCCCCS,odorant receptor agonist call,UniProt Q8VGC6,active
same,odorant receptor agonist call,UniProt Q8VGD7,inactive
same,odorant receptor agonist call,UniProt Q8VGH1,inactive
same,odorant receptor agonist call,UniProt Q8VGJ1,inactive
same,odorant receptor agonist call,UniProt Q8VGJ3,inactive
same,odorant receptor agonist call,UniProt Q8VGJ5,inactive
same,odorant receptor agonist call,UniProt Q8VGL0,inactive
same,odorant receptor agonist call,UniProt Q8VGL7,inactive
CC(C)CN,odorant receptor agonist call,UniProt Q8VGC6,inactive
CC(C)C12CCC(C)(CC1)O2,odorant receptor agonist call,UniProt Q8VGC6,inactive
CCCCCC1=C(C)CCC1=O,odorant receptor agonist call,UniProt Q8VGC6,inactive
same,odorant receptor agonist call,UniProt Q8VGD7,inactive
same,odorant receptor agonist call,UniProt Q8VGH1,inactive
same,odorant receptor agonist call,UniProt Q8VGJ1,inactive
same,odorant receptor agonist call,UniProt Q8VGJ3,inactive
same,odorant receptor agonist call,UniProt Q8VGJ5,active
same,odorant receptor agonist call,UniProt Q8VGL0,inactive
same,odorant receptor agonist call,UniProt Q8VGL7,active
CCCCCCC(C)=O,odorant receptor agonist call,UniProt Q8VGC6,active
same,odorant receptor agonist call,UniProt Q8VGD7,inactive
same,odorant receptor agonist call,UniProt Q8VGH1,inactive
same,odorant receptor agonist call,UniProt Q8VGJ1,inactive
same,odorant receptor agonist call,UniProt Q8VGJ3,inactive
same,odorant receptor agonist call,UniProt Q8VGJ5,active
same,odorant receptor agonist call,UniProt Q8VGL0,inactive
same,odorant receptor agonist call,UniProt Q8VGL7,inactive
CCC(=O)OC(C)(C)C,odorant receptor agonist call,UniProt Q8VGC6,inactive
CCCCCCO,odorant receptor agonist call,UniProt Q8VGC6,inactive
same,odorant receptor agonist call,UniProt Q8VGD7,inactive
same,odorant receptor agonist call,UniProt Q8VGH1,inactive
same,odorant receptor agonist call,UniProt Q8VGJ1,inactive
same,odorant receptor agonist call,UniProt Q8VGJ3,inactive
same,odorant receptor agonist call,UniProt Q8VGJ5,inactive
same,odorant receptor agonist call,UniProt Q8VGL0,inactive
same,odorant receptor agonist call,UniProt Q8VGL7,inactive
Cc1nccnc1C,odorant receptor agonist call,UniProt Q8VGC6,inactive
CCCCOC,odorant receptor agonist call,UniProt Q8VGC6,inactive
CCCCCC(=O)CC,odorant receptor agonist call,UniProt Q8VGC6,active
same,odorant receptor agonist call,UniProt Q8VGD7,inactive
same,odorant receptor agonist call,UniProt Q8VGH1,inactive
same,odorant receptor agonist call,UniProt Q8VGJ1,inactive
same,odorant receptor agonist call,UniProt Q8VGJ3,inactive
same,odorant receptor agonist call,UniProt Q8VGJ5,active
same,odorant receptor agonist call,UniProt Q8VGL0,inactive
same,odorant receptor agonist call,UniProt Q8VGL7,inactive
CCC(=O)O,odorant receptor agonist call,UniProt Q8VGC6,inactive
same,odorant receptor agonist call,UniProt Q8VGD7,inactive
same,odorant receptor agonist call,UniProt Q8VGH1,inactive
same,odorant receptor agonist call,UniProt Q8VGJ1,inactive
same,odorant receptor agonist call,UniProt Q8VGJ3,inactive
same,odorant receptor agonist call,UniProt Q8VGJ5,inactive
same,odorant receptor agonist call,UniProt Q8VGL0,inactive
same,odorant receptor agonist call,UniProt Q8VGL7,inactive
CCC(=O)OC,odorant receptor agonist call,UniProt Q8VGC6,inactive
O=C(Cl)CCCCCCCC(=O)Cl,odorant receptor agonist call,UniProt Q8VGC6,inactive
CCCC(=O)OC,odorant receptor agonist call,UniProt Q8VGC6,inactive
OCc1ccccc1,odorant receptor agonist call,UniProt Q8VGC6,inactive
CC(C)=CCCC(C)CC=O (stereo not drawn),odorant receptor agonist call,UniProt Q8VGC6,inactive
CCCCOC(=O)CCC,odorant receptor agonist call,UniProt Q8VGC6,inactive
CCCCCCCC(C)=O,odorant receptor agonist call,UniProt Q8VGC6,active
same,odorant receptor agonist call,UniProt Q8VGD7,inactive
same,odorant receptor agonist call,UniProt Q8VGH1,inactive
same,odorant receptor agonist call,UniProt Q8VGJ1,inactive
same,odorant receptor agonist call,UniProt Q8VGJ3,inactive
same,odorant receptor agonist call,UniProt Q8VGJ5,inactive
same,odorant receptor agonist call,UniProt Q8VGL0,inactive
same,odorant receptor agonist call,UniProt Q8VGL7,inactive
CCCCCCCCCC(=O)[O-].[H+],odorant receptor agonist call,UniProt Q8VGC6,active
same,odorant receptor agonist call,UniProt Q8VGD7,inactive
same,odorant receptor agonist call,UniProt Q8VGH1,inactive
same,odorant receptor agonist call,UniProt Q8VGJ1,inactive
same,odorant receptor agonist call,UniProt Q8VGJ3,inactive
same,odorant receptor agonist call,UniProt Q8VGJ5,inactive
same,odorant receptor agonist call,UniProt Q8VGL0,inactive
same,odorant receptor agonist call,UniProt Q8VGL7,inactive
CCCCCCCCC(=O)O,odorant receptor agonist call,UniProt Q8VGC6,active
same,odorant receptor agonist call,UniProt Q8VGD7,inactive
same,odorant receptor agonist call,UniProt Q8VGH1,inactive
same,odorant receptor agonist call,UniProt Q8VGJ1,inactive
same,odorant receptor agonist call,UniProt Q8VGJ3,inactive
same,odorant receptor agonist call,UniProt Q8VGJ5,inactive
same,odorant receptor agonist call,UniProt Q8VGL0,inactive
same,odorant receptor agonist call,UniProt Q8VGL7,inactive
CCCCCCCCO,odorant receptor agonist call,UniProt Q8VGC6,active
same,odorant receptor agonist call,UniProt Q8VGD7,inactive
same,odorant receptor agonist call,UniProt Q8VGH1,inactive
same,odorant receptor agonist call,UniProt Q8VGJ1,inactive
same,odorant receptor agonist call,UniProt Q8VGJ3,inactive
same,odorant receptor agonist call,UniProt Q8VGJ5,inactive
same,odorant receptor agonist call,UniProt Q8VGL0,inactive
same,odorant receptor agonist call,UniProt Q8VGL7,inactive
CCCOC(=O)CCC,odorant receptor agonist call,UniProt Q8VGC6,inactive
O=c1ccc2ccccc2o1,odorant receptor agonist call,UniProt Q8VGC6,inactive
same,odorant receptor agonist call,UniProt Q8VGD7,inactive
same,odorant receptor agonist call,UniProt Q8VGE3,active
same,odorant receptor agonist call,UniProt Q8VGH1,active
same,odorant receptor agonist call,UniProt Q8VGJ1,inactive
same,odorant receptor agonist call,UniProt Q8VGJ5,inactive
same,odorant receptor agonist call,UniProt Q8VGK6,active
same,odorant receptor agonist call,UniProt Q8VGL0,inactive
same,odorant receptor agonist call,UniProt Q8VGL7,inactive

# Reference: the M2OR odorant receptor database
